Measured values from different studies.
Each line is one published result; the experiments were not run side by side.
ADRA1A: Alpha-1A adrenergic receptor (ADRA1A, Homo sapiens, UniProt P35348)
Tspo: Translocator protein (Tspo, Rattus norvegicus, UniProt P16257)
HRH2: Histamine H2 receptor (HRH2, Homo sapiens, UniProt P25021)

| SMILES | target | read-out | action | method | setting | Ki |
| --- | --- | --- | --- | --- | --- | --- |
| Cc1c(C)c2c(c(C)c1O)CCC(C)(COc1ccc(CC3SC(=O)NC3=O)cc1)O2 (stereo not shown) | Peroxisome proliferator-activated receptor delta (PPARD, Homo sapiens, UniProt Q03181) | cell-free assay | – | – | – | 26200 nM |
| O=C1c2ccccc2CCN1CCCCN1CCN(c2cccc(Cl)c2Cl)CC1 | ADRA1A | ligand displacement | – | radioligand | – | 117 nM |
| O[C@@H]1[C@H](O)[C@@H]2C[C@@H]2[C@H]1n1cnc2c(NCc3cccc(Cl)c3)ncnc21 | Tspo | ligand displacement | – | radioligand | – | > 10000 nM |
| Cc1nc2cc(OCCCCN3CCN(c4cccc(Cl)c4Cl)CC3)ccc2s1 | HRH2 | ligand displacement | – | radioligand | – | 680 nM |
| CC[C@H](NC(=O)[C@H](CS(=O)(=O)CC1CC1)N[C@@H](c1ccc(F)cc1)C(F)(F)F)C(=O)C(=O)NC1CC1 | Cathepsin S (CTSS, Homo sapiens, UniProt P25774) | enzyme activity | inhibitor | fluorescence | with preincubation | 0.13 nM |
| O=C1c2ccccc2CCN1CCCCN1CCN(c2ccccn2)CC1 | ADRA1A | ligand displacement | – | radioligand | – | 555 nM |
| C[C@H]1Oc2cc(cnc2N)-c2c(nn(C)c2C#N)CN(C)C(=O)c2ccc(F)cc21 | Focal adhesion kinase 1 (PTK2, Homo sapiens, UniProt Q05397) | cell-free assay | – | – | lysate | 10.3 nM |
| CN1CC(Oc2cnc(C#N)cc2-c2ccn3nc(NC(=O)C4CC4)cc3c2)C1 | Receptor-interacting serine/threonine-protein kinase 2 (RIPK2, Homo sapiens, UniProt O43353) | enzyme activity | inhibitor | – | – | 95 nM |
| CNc1nc(C#Cc2ccc(Cl)s2)nc2c1ncn2[C@H]1[C@H](O)[C@H](O)[C@]2(C(=O)OCCC3CCCCC3)C[C@H]12 | Tspo | ligand displacement | – | radioligand | – | > 10000 nM |
| O=C(c1cccc(/N=N/c2cccc(OCCCN3CCCCC3)c2)c1)N1CCCC1 | HRH2 | ligand displacement | – | radioligand | – | > 10000 nM |
| CCNc1nc(C#Cc2ccccc2)nc2c1ncn2[C@H]1[C@H](O)[C@H](O)[C@@H]2C[C@@H]21 | Tspo | ligand displacement | – | radioligand | – | > 10000 nM |
| COc1cccc(OC)c1OCCNCC1COc2ccccc2O1 (stereo not shown) | ADRA1A | ligand displacement | – | radioligand | – | 0.18 nM |
| CNC(=O)[C@@]12C[C@@H]1[C@@H](n1ccc3c(NC)ncnc31)[C@H](O)[C@@H]2O | Tspo | ligand displacement | – | radioligand | – | > 10000 nM |
| CNc1nc2cc(OCCCCN3CCC(c4cccc(Cl)c4Cl)CC3)ccc2s1 | HRH2 | ligand displacement | – | radioligand | – | 330 nM |
| COc1ccccc1N1CCN(CCCCN2CCc3ccccc3C2=O)CC1 | ADRA1A | ligand displacement | – | radioligand | – | 11.1 nM |
| CNC(=O)[C@@]12C[C@@H]1[C@@H](n1cnc3c(NC)nc(C#Cc4ccc(F)c(F)c4)nc31)[C@H](O)[C@@H]2O | Tspo | ligand displacement | – | radioligand | – | > 10000 nM |
